From ChEMBL document CHEMBL1153571, “New imidazo[1,2-a]quinoxaline derivatives: synthesis and in vitro activity against human melanoma” (Eur J Med Chem, 2009)

Tested on: A-375
Assay: Cytotoxicity against human A375 cells after 96 hrs by MTT assay
Format: functional, cell-based
Settings: A-375, 96 h
In short: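 A375 human melanoma cells (ATCC) in RPMI-1640 with 10% heat-inactivated FBS, 2 mM L-glutamine, penicillin/streptomycin/amphotericin B, 37 °C, 5% CO2. Plated at 5000 cells/well, attached overnight. Compounds added in 1% DMSO/medium over a log dilution range and left for 96 h. MTT then added for 4 h at 37 °C. Formazan dissolved in isopropanol/1 M HCl (96/4), read at 570 nm. Survival expressed as % of vehicle control, IC50 taken from sigmoidal curves. At least three experiments in triplicate.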

With `CNc1nc2ccccc2n2c(CCc3ccccc3)cnc12` the IC50 was 1.57 µM.

`CNc1nc2ccccc2n2c(-c3ccccc3OC)cnc12` gave an IC50 of 122 µM.

`CNc1nc2ccccc2n2c(-c3ccc(OC)cc3)cnc12` was tested, and the IC50 was 0.37 µM.

`CCOc1cccc(-c2cnc3c(NC)nc4ccccc4n23)c1` was tested, and the IC50 was 0.3 µM.

Compound `CNc1nc2ccccc2n2c(-c3cccc(C(F)(F)F)c3)cnc12` has an IC50 of 1.28 µM.

In the case of `CNc1nc2ccccc2n2c(-c3cccc(O)c3)cnc12`, the IC50 is reported as 0.56 µM.

With `CNc1nc2ccccc2n2c(-c3cccc(F)c3)cnc12` the IC50 was 24.9 µM.

For `CNc1nc2ccccc2n2c(-c3cccc([N+](=O)[O-])c3)cnc12`, the IC50 was 40 µM.

In the case of `CNc1nc2ccccc2n2c(-c3cccc(OC)c3)cnc12`, the IC50 is reported as 0.2 µM.

Work on `CNc1nc2ccccc2n2c(-c3cccc(C(=O)O)c3)cnc12` yielded an IC50 of 3.47 µM.

Work on `CNc1nc2ccccc2n2c(-c3ccoc3)cnc12` yielded an IC50 of 74.1 µM.

Compound `CNc1nc2ccccc2n2c(-c3cccc(C#N)c3)cnc12` has an IC50 of 27 µM.

With `CNc1nc2ccccc2n2c(-c3cccc(Cl)c3)cnc12` the IC50 was 1.78 µM.

`CNc1nc2ccccc2n2c(-c3ccccc3)cnc12` showed an IC50 of 2.19 µM.

`CNc1nc2ccccc2n2c(-c3cccc(Br)c3)cnc12` showed an IC50 of 0.65 µM.

In the case of `CCOP(=O)(OCC)C(C)NC(=O)N(CCCl)N=O` (configuration not stated) [FOTEMUSTINE], the IC50 is reported as 173 µM.

`CC(C)Cn1cnc2c(N)nc3ccccc3c21` [IMIQUIMOD] was tested, and the IC50 was 70.3 µM.
